Measured values published in ChEMBL document CHEMBL1147356, “Structure and stereochemistry of pectinolides A-C, novel antimicrobial and cytotoxic 5,6-dihydro-alpha-pyrones from Hyptis pectinata” (1993).
In brackets after ≈: the same amount, converted by molar mass. Activity calls are given as the source filed them. The calls are words filed in the database; no cut-off is given here.

How the values were obtained:
[1] = test system: Bacillus subtilis; assay: Antibacterial activity against Bacillus subtilis ATCC 6633 at 1 mg/ml after 24 hrs at 37 degC by agar hole-plate diffusion assay; type: functional; conditions: ATCC 6633, 24 h, read-out: IZ
How it was run: (§1)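 Agar hole-plate diffusion. Agar plates (15 ml) seeded with 1 ml overnight broth culture (10⁶ bacteria/ml); 11 mm holes filled with 100 μl of pure compound at 1 mg/ml. Streptomycin sulfate (1 mg/ml) as positive control. Duplicate per organism, 24 h at 37°. Inhibition zone diameters measured.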

[2] = test system: Escherichia coli; assay: Antibacterial activity against Escherichia coli ATCC 8739 at < 100 ug/ml after 24 hrs at 37 degC by agar hole-plate diffusion assay; type: functional, organism-based
[3] = test system: Pseudomonas aeruginosa; assay: Antibacterial activity against Pseudomonas aeruginosa ATCC 9027 at < 100 ug/ml after 24 hrs at 37 degC by agar hole-plate diffusion assay; type: functional, organism-based
[4] = test system: Candida albicans; assay: Antifungal activity against Candida albicans ATCC 10231 at < 100 ug/ml after 24 hrs at 25 degC by agar hole-plate diffusion assay; type: functional, organism-based
[5] = test system: Bacillus subtilis; assay: Antibacterial activity against Bacillus subtilis ATCC 6633 at < 100 ug/ml after 24 hrs at 37 degC by agar hole-plate diffusion assay; type: functional, organism-based
[6] = test system: Staphylococcus aureus; assay: Antibacterial activity against Staphylococcus aureus ATCC 6538 at < 100 ug/ml after 24 hrs at 37 degC by agar hole-plate diffusion assay; type: functional, organism-based
[7] = test system: Bacillus subtilis; assay: Antibacterial activity against Bacillus subtilis ATCC 6633 after overnight incubation at 37 degC by twofold serial dilution technique; type: functional
How it was run: (§2)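 Twofold broth dilution MIC. Sample at 1 mg/ml in MeOH-H2O (1:1), 0.5 ml added to 4.5 ml nutrient broth, then doubling dilutions from 100 to 0.2 μg/ml. Each tube inoculated to 10⁶ organisms/ml final. Duplicate per organism, with solvent and streptomycin control broths.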

[8] = test system: Staphylococcus aureus; assay: Antibacterial activity against Staphylococcus aureus ATCC 6538 after overnight incubation at 37 degC by twofold serial dilution technique; type: functional; how it was run: as §2
[9] = test system: Escherichia coli; assay: Antibacterial activity against Escherichia coli ATCC 8739 by agar diffusion technique; type: functional
[10] = test system: Pseudomonas aeruginosa; assay: Antibacterial activity against Pseudomonas aeruginosa ATCC 9027 by agar diffusion technique; type: functional
[11] = test system: Candida albicans; assay: Antifungal activity against Candida albicans ATCC 10231 by agar diffusion technique; type: functional
[12] = Cytotoxicity against human BC1 cells after 72 hrs by sulforhodamine B assay; type: functional; conditions: BC1, 72 h, read-out: ED50 (the source's name)
How it was run: (§3)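 Log-phase cells treated with five sample concentrations (20.0–0.032 μg/ml) in DMSO for 72 h at 37°, 5% CO₂, 100% humidity. Sulforhodamine B staining quantified cells per well; results given as ED50.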

[13] = test system: HT-1080; assay: Cytotoxicity against human HT1080 cells after 48 hrs by sulforhodamine B assay; type: functional; conditions: HT-1080, 48 h, read-out: ED50 (the source's name)
How it was run: (§4)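 Log-phase cells exposed to five concentrations (20.0–0.032 μg/ml) of sample in DMSO for 48 h at 37°, 5% CO₂, 100% humidity. Cell quantity per well determined by sulforhodamine B staining; ED50 reported.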

[14] = Cytotoxicity against human LUC1 cells after 48 hrs by sulforhodamine B assay; type: functional; conditions: LUC1, 48 h, read-out: ED50 (the source's name); how it was run: as §4
[15] = test system: SK-MEL-2; assay: Cytotoxicity against human SK-MEL-2 cells after 72 hrs by sulforhodamine B assay; type: functional; conditions: SK-MEL-2, 72 h, read-out: ED50 (the source's name); how it was run: as §3
[16] = test system: KB; assay: Cytotoxicity against human KB cells after 72 hrs by sulforhodamine B assay; type: functional; conditions: read-out: ED50 (the source's name); how it was run: as §3
[17] = Cytotoxicity against vinblastine-resistant human KBV1 cells after 72 hrs by sulforhodamine B assay; type: functional; conditions: KB-V1, 72 h, read-out: ED50 (the source's name); how it was run: as §3
[18] = test system: P388; assay: Cytotoxicity against mouse P388 cells after 48 hrs by sulforhodamine B assay; type: functional; conditions: P388, 48 h, read-out: ED50 (the source's name); how it was run: as §4
[19] = test system: A-431; assay: Cytotoxicity against human A431 cells after 72 hrs by sulforhodamine B assay; type: functional; conditions: A-431, 72 h, read-out: ED50 (the source's name); how it was run: as §3
[20] = test system: LNCaP; assay: Cytotoxicity against human LNCAP cells after 72 hrs by sulforhodamine B assay; type: functional; conditions: read-out: ED50 (the source's name); how it was run: as §3
[21] = test system: ZR-75-1; assay: Cytotoxicity against human ZR-75-1 cells after 72 hrs by sulforhodamine B assay; type: functional; conditions: ZR-75-1, 72 h, read-out: ED50 (the source's name); how it was run: as §3
[22] = test system: Staphylococcus aureus; assay: Antibacterial activity against Staphylococcus aureus ATCC 6538 at 1 mg/ml after 24 hrs at 37 degC by agar hole-plate diffusion assay; type: functional; conditions: ATCC 6538, 24 h, read-out: IZ; how it was run: as §1
[23] = Cytotoxicity against human Col2 cells after 72 hrs by sulforhodamine B assay; conditions: Col2, 72 h, read-out: ED50 (the source's name)

Compound	zone of inhibition at 1000 µg/mL [1] [mm]	Activity [2]	Activity [3]	Activity [4]	MIC [7] [µg/mL]	MIC [8] [µg/mL]	MIC [9] [µg/mL]	MIC [10] [µg/mL]	MIC [11] [µg/mL]	EC50 [12] [µg/mL]	EC50 [13] [µg/mL]	EC50 [14] [µg/mL]	EC50 [15] [µg/mL]	EC50 [16] [µg/mL]	EC50 [17] [µg/mL]	EC50 [18] [µg/mL]	EC50 [19] [µg/mL]	EC50 [20] [µg/mL]	EC50 [21] [µg/mL]	zone of inhibition at 1000 µg/mL [22] [mm]	also measured
CC(=O)O[C@H](/C=C\[C@H]1CC=CC(=O)O1)C[C@@H](OC(C)=O)[C@H](C)OC(C)=O [HYPTOLIDE]	5	inactive	inactive	inactive	100 (≈ 271 µM)	> 100	> 500	> 500	> 500	2.4 (≈ 6.51 µM)	9.6 (≈ 26.1 µM)	4.9 (≈ 13.3 µM)	12.2 (≈ 33.1 µM)	3.6 (≈ 9.77 µM)	4.5 (≈ 12.2 µM)	1.6 (≈ 4.34 µM)	3.7 (≈ 10 µM)	7.5 (≈ 20.4 µM)	6.4 (≈ 17.4 µM)		Activity [5]: inactive; Activity [6]: inactive
CCCC[C@@H](/C=C\[C@@H]1OC(=O)C=C[C@@H]1OC(C)=O)OC(C)=O [PECTINOLIDE A]	10	inactive	inactive	inactive	6.25 (≈ 20.1 µM)	12.5 (≈ 40.3 µM)	200 (≈ 644 µM)	200 (≈ 644 µM)	250 (≈ 806 µM)	1 (≈ 3.22 µM)	1.7 (≈ 5.48 µM)	0.9 (≈ 2.9 µM)	0.7 (≈ 2.26 µM)	1.8 (≈ 5.8 µM)	1.8 (≈ 5.8 µM)	0.9 (≈ 2.9 µM)	1.4 (≈ 4.51 µM)	0.7 (≈ 2.26 µM)	3.6 (≈ 11.6 µM)	8	EC50 [23]: 1 µg/mL (≈ 3.22 µM)
CCCC[C@H](O)/C=C\[C@@H]1OC(=O)C=C[C@@H]1OC(C)=O [PECTINOLIDE B]	6	inactive	inactive	inactive	25 (≈ 93.2 µM)	100 (≈ 373 µM)	300 (≈ 1120 µM)	300 (≈ 1120 µM)	300 (≈ 1120 µM)	2.5 (≈ 9.32 µM)	2.3 (≈ 8.57 µM)	3.8 (≈ 14.2 µM)	2.2 (≈ 8.2 µM)	1.4 (≈ 5.22 µM)	2 (≈ 7.45 µM)	0.1 (≈ 0.373 µM)	0.6 (≈ 2.24 µM)	0.9 (≈ 3.35 µM)	1.6 (≈ 5.96 µM)	4	EC50 [23]: 1.1 µg/mL (≈ 4.1 µM)
CCCC[C@@H](/C=C\[C@@H]1OC(=O)C=C[C@@H]1O)OC(C)=O [PECTINOLIDE C]	8	inactive	inactive	inactive	12.5 (≈ 46.6 µM)	100 (≈ 373 µM)	> 500	> 500	> 500	2 (≈ 7.45 µM)	1.8 (≈ 6.71 µM)	2.3 (≈ 8.57 µM)	3.3 (≈ 12.3 µM)	1.7 (≈ 6.34 µM)	3.2 (≈ 11.9 µM)	2.2 (≈ 8.2 µM)	0.8 (≈ 2.98 µM)	0.8 (≈ 2.98 µM)	1.9 (≈ 7.08 µM)	4	EC50 [23]: 1.6 µg/mL (≈ 5.96 µM)
CN[C@@H]1[C@H](O[C@H]2[C@H](O[C@H]3[C@H](O)[C@@H](O)[C@H](N=C(N)N)[C@@H](O)[C@@H]3N=C(N)N)O[C@@H](C)[C@]2(O)C=O)O[C@@H](CO)[C@H](O)[C@H]1O.CN[C@@H]1[C@H](O[C@H]2[C@H](O[C@H]3[C@H](O)[C@@H](O)[C@H](N=C(N)N)[C@@H](O)[C@@H]3N=C(N)N)O[C@@H](C)[C@]2(O)C=O)O[C@@H](CO)[C@H](O)[C@H]1O.O=S(=O)(O)O.O=S(=O)(O)O.O=S(=O)(O)O [STREPTOMYCIN SULFATE]	13				3.12	6.25														9	
NYSTATIN																					inhibition zone (IZ) [4]: 7 mm
